# High-throughput results from PubChem BioAssay.
# NTR1 ag = agonists of human NTR1, primary screen, imaging, U2OS cells, beta-arrestin-GFP, high content. NTR1-U2OS beta-arrestin-GFP spot imaging, agonist mode. activation, % at 20 µM. hit rate 0.17% among 330,000;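 active means activation at or above 40% of the spot to cytoplasm intensity ratio, with at least 20 cells analyzed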;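 further: 0% = DMSO without peptide and 100% = 100 nM NTR1 peptide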
# TLR4 MyD88 comp = inhibitors of TLR4-MyD88 association in cells, primary screen, cell-based, HeLa CL3-4, BLA complementation, FRET ratio. Toll-like receptor 4 (Homo sapiens) + Myeloid differentiation primary response protein …. hit rate 0.18% among 200,000. inhibition, % at 8.4 µM. HeLa CL3-4 TLR4/MyD88 BLA complementation; in the data active means inhibition above about 25%;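 further: 0% = vehicle and 100% = reference inhibitor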
# TLR9-MyD88 block = inhibitors of TLR9-MyD88 association in cells, primary screen, cell-based, CHO, BLA complementation, fluorescence; inhibition, % at 4.98 µM; CCF4 FRET ratio; hit rate 0.21% among 340,000; Toll-like receptor 9 (Homo sapiens) + Myeloid differentiation primary response protein …;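 active means inhibition above the mean over all tested compounds plus 3 SD, cut at about 21% in these data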;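 further: 0% = DMSO only wells and 100% = clavulanate BLA inhibitor control wells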
# MC4R barr agon = MC4R agonists recruiting beta-arrestin, primary screen, cell-based, luminescence, agonist arm of biased-ligand search. U2OS MC4R beta-arrestin complementation; percent of melanotan II response, DMSO zero. activation, % at 8.9 µM. hit rate 0.98% among 360,000. AID 540308, 2011;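 active means activation above a per-plate cutoff, the mean activation of sample wells on that plate plus 3 SD, cut at about 8% in these data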
# MC4R antagonist = MC4R antagonists of cAMP signaling, primary screen, cell-based, TR-FRET, antagonist arm of biased-ligand search; inhibition, % at 6.5 µM; hit rate 0.48% among 360,000; MC4R-expressing cells, MTII-stimulated cAMP, LANCE TR-FRET; AID 540295, 2011; Melanocortin receptor 4 (Homo sapiens), P32245;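 active means inhibition above its plate's cutoff, the mean of tested wells on that plate plus 3 SD, cut at about 29% in these data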;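 further: 0% = Melanotan II alone and 100% = Melanotan II plus saturating MCL0020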
#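 Material – human MC4R-expressing U2OS cells · Repeats – no replicates · Detection – TR-FRET with Eu-cAMP and labeled anti-cAMP, 671 nm · Times – compound 30 min, challenge 1 h, detection 1 h · Compound – single nominal compound dose of 6.5 µM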
# NOD2-RIPK2 inh = NOD2-RIPK2 binding disruptors in cells, primary screen, fluorescence, CHO cells, BLA complementation; inhibition, % at 4.98 µM; hit rate 0.38% among 360,000; Receptor-interacting serine/threonine-protein kinase 2 (Homo sapiens), O43353; CCF4 ratio; in the data active means inhibition above about 21%;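 further: 0% = vehicle only and 100% = reference blocker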
# U2OS cAMP counter = nonselective cAMP signaling inhibitors, parental cells, counter-screen for MC4R biased antagonist project, cell-based, TR-FRET, U2OS, forskolin, triplicate | shares compounds with MC4R antagonist | LANCE TR-FRET | inhibition, % at 6.5 µM | hit rate 26% among 1,600;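 active means mean inhibition over triplicates above the low-control well mean plus 3 SD, set per campaign, cut at about 13% in these data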;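 further: signal is single emission at 671 nm which falls as cellular cAMP rises; 0% = forskolin-stimulated wells and 100% = buffer without forskolin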
# MC4R antag conf = MC4R cAMP antagonists, retest, confirmation, cell-based, TR-FRET. inhibition, % at 6.5 µM. MC4R-expressing cells, MTII-stimulated cAMP. shares compounds with MC4R antagonist. hit rate 27% among 1,600; in the data active means inhibition above about 29%;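 further: 0% = agonist stimulated wells alone and 100% = agonist stimulated wells plus saturating reference antagonist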
# Starred values were filed as active, the others as inactive; / = no result shown. Hits are enriched below; roughly 1.9% of the tested compounds scored in any of these assays.
SMILES,NTR1 ag,TLR4 MyD88 comp,TLR9-MyD88 block,MC4R barr agon,MC4R antagonist,NOD2-RIPK2 inh,U2OS cAMP counter,MC4R antag conf
C[C@@H]1COc2cc(N(C)CCO)ccc2S(=O)(=O)N1,/,/,/,/,/,1.2,/,/
CC(C)CCNC(=O)C1CC2Cn3c(nc4cc(Cl)c(Cl)cc43)C2N1C (stereo not drawn),5.2,/,-6.5,-0.7,9.2,0.3,/,/
Cc1oc(-c2ccc(Cl)cc2)nc1CS(=O)CC(=O)NCCCN1CC(C)CC(C)C1 (stereo not drawn),-0.2,/,2.1,-1.3,0.7,-2.0,/,/
O=C(Cn1ncc(Cl)c(Cl)c1=O)NC1CCCCC1,21.8,/,2.3,-0.9,47.2*,6.1,28.9*,72.0*
COc1cc2c(-c3ccc4[nH]ccc4c3)c(-c3ccc(C#N)cc3)oc(=O)c2cc1OC,2.5,/,1.5,-2.0,4.7,7.1,/,/
O=C(O)c1ccc(/C=C2\COc3ccccc3C2=O)cc1,4.8,/,-0.9,-3.0,36.2*,-5.5,5.1,6.0
COCCCn1c(=O)/c(=C\c2ccc(OC(F)F)c(OC)c2)s/c1=C(/C#N)C(=O)NCCOC,10.1,/,4.0,0.2,6.9,-6.8,/,/
C=CCn1c(C)cc(C(=O)COc2ccc(N(C)S(=O)(=O)c3ccc(NC(C)=O)cc3)cc2)c1C,1.6,/,-1.9,1.5,40.3*,1.5,-0.7,4.7
Cc1ccc2c(COC(=O)c3ccccc3Cl)cc(=O)oc2c1,-0.8,/,-8.1,1.5,-7.0,-16.0,/,/
C[C@@H]1CN([C@@H](C)CO)C(=O)CCCn2nncc2CO[C@H]1CN(C)Cc1cccnc1,/,/,-0.4,1.1,28.5*,16.7,-4.4,-18.8
CCC1=NN(S(=O)(=O)c2ccc(C)cc2)C(O)(C(F)(F)F)C1 (stereo not drawn),-0.6,-12.1,15.0,1.2,29.1*,0.5,-1.8,-7.0
COc1cc(/C=N/NC(=O)c2cccnc2)ccc1OS(=O)(=O)c1ccc(C)cc1,-1.0,-4.1,-4.3,-1.2,28.8*,-5.8,1.6,5.4
O=C(OCc1ccc(Br)cc1)c1ccncc1,0.4,7.9,-6.0,0.2,-6.0,-4.2,/,/
Cc1ccccc1OCc1nnc(SC(C)C(=O)O)n1-c1ccccc1 (stereo not drawn),/,/,-6.8,-1.0,42.3*,-9.4,-1.6,-14.3
COc1ccc(S(=O)(=O)NNC(=O)C(=O)NNc2ccccn2)cc1,0.0,/,-3.5,0.7,31.4*,-20.6,1.8,-17.7
S=C(c1ccc2c(c1)OCO2)N1CCOCC1,0.9,/,3.3,-0.9,-11.3,6.6,/,/
CCOC(=O)c1sc(NC(=O)c2ccc(S(=O)(=O)N3CCCCCC3)cc2)nc1-c1ccccc1,4.1,11.9,-6.9,-0.9,32.4*,6.7,-5.6,0.4
